Test results taken from ChEMBL document CHEMBL1136531, “Sphingomyelin analogues as inhibitors of sphingomyelinase” (Bioorg Med Chem Lett, 2003).

Molecular target: T1, Sphingomyelin phosphodiesterase 2 (Rattus norvegicus, UniProt Q9ET64)
T1 sequence (Q9ET64 whole entry): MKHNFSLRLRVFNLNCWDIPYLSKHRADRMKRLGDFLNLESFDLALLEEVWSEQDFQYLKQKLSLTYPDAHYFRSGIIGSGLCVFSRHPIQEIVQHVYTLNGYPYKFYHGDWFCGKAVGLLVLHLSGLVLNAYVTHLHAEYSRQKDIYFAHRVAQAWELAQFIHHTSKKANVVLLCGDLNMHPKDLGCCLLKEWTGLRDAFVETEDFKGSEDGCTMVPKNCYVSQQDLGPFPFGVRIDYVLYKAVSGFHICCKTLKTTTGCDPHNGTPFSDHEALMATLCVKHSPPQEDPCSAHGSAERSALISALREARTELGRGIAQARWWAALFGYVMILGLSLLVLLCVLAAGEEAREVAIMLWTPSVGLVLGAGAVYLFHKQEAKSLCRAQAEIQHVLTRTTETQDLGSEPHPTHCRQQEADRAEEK
Experiment: Inhibitory concentration against the membrane neutral magnesium-dependent Sphingomyelinase (N-SMase) using rat brain microsomes as the enzyme source
Method in brief: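 Rat brain microsomes served as the enzyme source and were incubated 25 min at 37 °C with 0.3mM ¹⁴C-labelled sphingomyelin in 100 mM Tris–HCl (pH 7.5), 20 mM MgCl₂ and 0.25% Triton X-100, across a range of inhibitor concentrations. Released radioactive phosphorylcholine was separated by chloroform/methanol (2/1) extraction and counted by scintillation in the aqueous phase. IC₅₀ was derived from these counts.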

Row | IC50 | Compound
1 | 8.4 µM | CCCCCCCCCCCCC/C=C/[C@@H](O)[C@H](COC(=O)NCCc1ccccn1)NC(=O)C(C)(C)C
2 | 77 µM | CCCCCCCCCCCCC/C=C/[C@@H](O)[C@H](COC(=O)NCCC(C)(C)C)NC(=O)C(C)(C)C
3 | 18 µM | CCCCCCCCCCCCC/C=C/[C@@H](O)[C@H](COC(=O)NCCN(C(C)C)C(C)C)NC(=O)C(C)(C)C
4 | 8.2 µM | CCCCCCCCCCCCC/C=C/[C@@H](O)[C@H](COC(=O)NCc1ccc(N(C)C)cc1)NC(=O)C(C)(C)C
5 | 8.7 µM | CCCCCCCCCCCCC/C=C/[C@@H](O)[C@H](COC(=O)NCC[N+](C)(C)C)NC(=O)C(C)(C)C
6 | 31 µM | CCCCCCCCCCCCC/C=C/[C@@H](O)[C@H](COC(=O)CCCN(C)C)NC(=O)C(C)(C)C
7 | 4.9 µM | CCCCCCCCCCCCC/C=C/[C@@H](O)[C@H](COC(=O)NCCCN(C)C)NC(=O)C(C)(C)C
8 | 2.1 µM | CCCCCCCCCCCCC/C=C/[C@@H](O)[C@H](COC(=O)NCc1cccnc1)NC(=O)C(C)(C)C
9 | > 100 µM | CCCCCCCCCCCCC/C=C/[C@@H](O)[C@H](COC(=O)NCc1ccncc1)NC(=O)CCCCCCCCCCCCCCCCC
10 | > 100 µM | CCCCCCCCCCCCC/C=C/[C@@H](O)[C@H](COC(=O)NCc1ccncc1)NC(=O)OC(C)(C)C
11 | 5 µM | CCCCCCCCCCCCC/C=C/[C@@H](O)[C@H](COC(=O)NCc1ccccn1)NC(=O)C(C)(C)C
12 | > 100 µM | CCCCCCCCCCCCC/C=C/[C@@H](O)[C@H](COC(=O)NCc1ccncc1)NC(C)=O
13 | 4.1 µM | CCCCCCCCCCCCC/C=C/[C@@H](O)[C@H](COC(=O)NCCN(C)C)NC(=O)C(C)(C)C
14 | 1.8 µM | CCCCCCCCCCCCC/C=C/[C@@H](O)[C@H](COC(=O)NCc1ccncc1)NC(=O)C(C)C
15 | > 100 µM | CCCCCCCCCCCCC/C=C/C(O)C(N)COC(=O)NCc1ccncc1 (single isomer, unassigned)
16 | 7.9 µM | CCCCCCCCCCCCC/C=C/[C@@H](O)[C@H](COC(=O)Nc1ccccn1)NC(=O)C(C)(C)C
